In article PMC5697680 (Clinical Pharmacology in Drug Development, 2017):

Experiments:
[1] = cited from earlier work
Tolerability assessment = assay type: in vivo, healthy adults
Method in brief: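 Healthy adults (18-65 years) got five single oral 20 mg doses of test compound (granule suspension or dispersible tablet in low- or high-mineral water, immediate or after 30-minute hold). Dosing followed a Latin square, fasted in the morning, with at least 7 days' washout. AEs and SAEs were recorded from first dose to follow-up at least 7 days post-dose, along with labs, vital signs, ECG and physical exams. Results were summarized as subject numbers and percentages.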

[2] = test system: OCT2/MATE renal transporter; settings: results in increased exposure to OCT2 substrates such as metformin; cited from earlier work

Compound: C[C@@H]1CCO[C@H]2Cn3cc(C(=O)NCc4ccc(F)cc4F)c(=O)c(O)c3C(=O)N12 [DTG, Dolutegravir]
- reduction of DTG exposure by magnesium‐ and aluminum‐containing antacid ([1]; concomitant administration): 70%
- reduction of DTG plasma exposure by calcium supplement ([1]; fasting conditions): 39%
- reduction of DTG plasma exposure by iron supplement ([1]; fasting conditions): 54%
- AEs reported, number of subjects (Tolerability assessment; 15 participants, all five single 20 mg treatments): 9 subjects
- SAEs, AEs leading to withdrawal, or deaths (Tolerability assessment; 15 participants, all treatments): No SAEs
- drug‐related AEs (nausea, mild), number of subjects (Tolerability assessment; two reports of nausea in one subject, resolved on the same day): 1 n
- effect on OCT2/MATE renal transporter [2]: inhibition
